ChEMBL document CHEMBL4152223 (Eur J Med Chem, 2018)
Values after ≈ are worked out from the molar mass of the structure shown. Active and inactive are the calls of the source. The rule behind the calls is not given here.

Tests used:
Mycobacterium kansasii [1] = assay: Antimycobacterial activity against Mycobacterium kansasii 235/80 after 7 days; type: functional; conditions: 235/80, 168 h
HepG2 = assay: Cytotoxicity against human HepG2 cells assessed as reduction in cell viability by MTS assay; type: cell-based
How it was run: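 HepG2 human hepatocellular carcinoma cells (passage 2-4) were cultured in Eagle's MEM with 10% FBS, 1% L-glutamine and non-essential amino acids. Compounds were dissolved in DMSO and tested in triplicate at eight concentrations. Viability was read by colorimetric MTS tetrazolium reduction. Controls were 100% viability and 0% viability (10% DMSO). IC50 is the concentration reducing viability to 50% of control.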

Mycobacterium kansasii [2] = assay: Antimycobacterial activity against Mycobacterium kansasii 235/80 after 21 days; type: functional; conditions: 235/80, 504 h
[3] = tested on: Mycobacterium tuberculosis; assay: Antimycobacterial activity against Mycobacterium tuberculosis H37Rv after 21 days; type: functional; conditions: 504 h
[4] = tested on: Mycobacterium tuberculosis; assay: Antimycobacterial activity against Mycobacterium tuberculosis H37Rv over producing InhA after 25 days by drop dilution method; type: functional, organism-based
Mycobacterium kansasii [5] = assay: Antimycobacterial activity against Mycobacterium kansasii 6509/96 after 21 days; type: functional; conditions: 6509/96, 504 h
Mycobacterium kansasii [6] = assay: Antimycobacterial activity against Mycobacterium kansasii 6509/96 after 14 days; type: functional; conditions: 6509/96, 336 h
[7] = biological target: T1, Enoyl-[acyl-carrier-protein] reductase [NADH] (Mycobacterium tuberculosis) (UniProt P9WGR1); assay: Inhibition of Mycobacterium tuberculosis H37Rv InhA assessed as reduction of methoxy and keto mycolic acid synthesis at 4 to 8 uM preincubated for 24 hrs followed by [14C]acetate addition and measured after 24 hrs by TLC analysis
T1 sequence (whole entry): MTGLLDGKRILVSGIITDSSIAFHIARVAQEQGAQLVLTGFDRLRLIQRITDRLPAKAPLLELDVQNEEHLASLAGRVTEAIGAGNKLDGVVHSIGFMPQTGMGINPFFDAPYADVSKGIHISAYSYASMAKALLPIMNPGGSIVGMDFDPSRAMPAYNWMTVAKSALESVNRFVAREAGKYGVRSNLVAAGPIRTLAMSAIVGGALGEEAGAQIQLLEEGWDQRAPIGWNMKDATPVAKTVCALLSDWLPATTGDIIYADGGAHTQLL

Mycobacterium kansasii [8] = assay: Antimycobacterial activity against Mycobacterium kansasii 235/80 after 14 days; type: functional; conditions: 235/80, 336 h
[9] = tested on: Mycobacterium tuberculosis; assay: Antimycobacterial activity against Mycobacterium tuberculosis H37Rv after 25 days by drop dilution method; type: functional, organism-based
Mycobacterium avium [10] = assay: Antimycobacterial activity against INH/RIF/OFX resistant Mycobacterium avium 330/88 after 21 days; type: functional; conditions: 330/88, 504 h
Mycobacterium avium [11] = assay: Antimycobacterial activity against INH/RIF/OFX resistant Mycobacterium avium 330/88 after 14 days; type: functional; conditions: 330/88, 336 h
[12] = tested on: Mycobacterium tuberculosis; assay: Antimycobacterial activity against Mycobacterium tuberculosis H37Rv after 14 days; type: functional; conditions: 336 h
[13] = Selectivity index, ratio of IC50 for human HepG2 cells to MIC for Mycobacterium tuberculosis H37Rv after 14 days; type: toxicity; conditions: read-out: Selectivity Index
How it was run: (§1)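 SI is calculated as HepG2 IC50 divided by MIC. HepG2 cells (passage 2-4) were grown in EMEM with 10% FBS, L-glutamine and non-essential amino acids. Compounds in DMSO were tested in triplicate at eight concentrations, and viability was read by MTS tetrazolium reduction. IC50 is the concentration reducing viability to 50% of control. 10% DMSO served as the 0% viability control.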

[14] = biological target: T1, Enoyl-[acyl-carrier-protein] reductase [NADH] (Mycobacterium tuberculosis); assay: Inhibition of Mycobacterium tuberculosis H37Rv InhA assessed as reduction of trehalose dimycolate synthesis at 4 to 8 uM preincubated for 24 hrs followed by [14C]acetate addition and measured after 24 hrs by TLC analysis
[15] = biological target: T1, Enoyl-[acyl-carrier-protein] reductase [NADH] (Mycobacterium tuberculosis); assay: Inhibition of Mycobacterium tuberculosis H37Rv InhA assessed as reduction of trehalose monomycolate synthesis at 4 to 8 uM preincubated for 24 hrs followed by [14C]acetate addition and measured after 24 hrs by TLC analysis
[16] = biological target: T1, Enoyl-[acyl-carrier-protein] reductase [NADH] (Mycobacterium tuberculosis); assay: Inhibition of Mycobacterium tuberculosis H37Rv InhA assessed as reduction of methyl esters of fatty acid synthesis at 4 to 8 uM preincubated for 24 hrs followed by [14C]acetate addition and measured after 24 hrs by TLC analysis
[17] = biological target: T1, Enoyl-[acyl-carrier-protein] reductase [NADH] (Mycobacterium tuberculosis); assay: Inhibition of Mycobacterium tuberculosis H37Rv InhA assessed as reduction of cardiolipin synthesis at 4 to 8 uM preincubated for 24 hrs followed by [14C]acetate addition and measured after 24 hrs by TLC analysis
[18] = biological target: T1, Enoyl-[acyl-carrier-protein] reductase [NADH] (Mycobacterium tuberculosis); assay: Inhibition of Mycobacterium tuberculosis H37Rv InhA assessed as reduction of phosphatidylethanolamine synthesis at 4 to 8 uM preincubated for 24 hrs followed by [14C]acetate addition and measured after 24 hrs by TLC analysis
[19] = biological target: T1, Enoyl-[acyl-carrier-protein] reductase [NADH] (Mycobacterium tuberculosis); assay: Inhibition of Mycobacterium tuberculosis H37Rv InhA assessed as reduction of alpha mycolic acid synthesis at 4 to 8 uM preincubated for 24 hrs followed by [14C]acetate addition and measured after 24 hrs by TLC analysis
Mycobacterium kansasii [20] = assay: Antimycobacterial activity against Mycobacterium kansasii 6509/96 after 7 days; type: functional; conditions: 6509/96, 168 h
[21] = biological target: T1, Enoyl-[acyl-carrier-protein] reductase [NADH] (Mycobacterium tuberculosis); assay: Inhibition of Mycobacterium tuberculosis H37Rv InhA assessed as reduction of trehalose dimycolate synthesis at 36.5 uM preincubated for 1 hr followed by [14C]glucose addition and measured after 24 hrs by TLC analysis
[22] = Selectivity index, ratio of IC50 for human HepG2 cells to MIC for Mycobacterium kansasii 6509/96; type: toxicity; conditions: read-out: Selectivity Index; how it was run: as §1
[23] = biological target: T1, Enoyl-[acyl-carrier-protein] reductase [NADH] (Mycobacterium tuberculosis); assay: Inhibition of Mycobacterium tuberculosis H37Rv InhA assessed as reduction of trehalose monomycolate synthesis at 36.5 uM preincubated for 1 hr followed by [14C]glucose addition and measured after 24 hrs by TLC analysis
[24] = Selectivity index, ratio of IC50 for human HepG2 cells to MIC for Mycobacterium kansasii 235/80; type: toxicity; conditions: read-out: Selectivity Index; how it was run: as §1
[25] = biological target: T1, Enoyl-[acyl-carrier-protein] reductase [NADH] (Mycobacterium tuberculosis); assay: Inhibition of Mycobacterium tuberculosis H37Rv InhA assessed as reduction of cardiolipin synthesis at 40 uM preincubated for 1 hr followed by [14C]glucose addition and measured after 24 hrs by TLC analysis
[26] = biological target: T1, Enoyl-[acyl-carrier-protein] reductase [NADH] (Mycobacterium tuberculosis); assay: Inhibition of Mycobacterium tuberculosis H37Rv InhA assessed as reduction of trehalose monomycolate synthesis at 40 uM preincubated for 1 hr followed by [14C]glucose addition and measured after 24 hrs by TLC analysis
[27] = biological target: T1, Enoyl-[acyl-carrier-protein] reductase [NADH] (Mycobacterium tuberculosis); assay: Inhibition of Mycobacterium tuberculosis H37Rv InhA assessed as reduction of methyl esters of fatty acid synthesis at 40 uM preincubated for 1 hr followed by [14C]glucose addition and measured after 24 hrs by TLC analysis
[28] = biological target: T1, Enoyl-[acyl-carrier-protein] reductase [NADH] (Mycobacterium tuberculosis); assay: Inhibition of Mycobacterium tuberculosis H37Rv InhA assessed as reduction of alpha mycolic acid synthesis at 40 uM preincubated for 1 hr followed by [14C]glucose addition and measured after 24 hrs by TLC analysis
[29] = biological target: T1, Enoyl-[acyl-carrier-protein] reductase [NADH] (Mycobacterium tuberculosis); assay: Inhibition of Mycobacterium tuberculosis H37Rv InhA assessed as reduction of phosphatidylethanolamine synthesis at 40 uM preincubated for 1 hr followed by [14C]glucose addition and measured after 24 hrs by TLC analysis
[30] = biological target: T1, Enoyl-[acyl-carrier-protein] reductase [NADH] (Mycobacterium tuberculosis); assay: Inhibition of Mycobacterium tuberculosis H37Rv InhA assessed as reduction of methoxy and keto mycolic acid synthesis at 40 uM preincubated for 1 hr followed by [14C]glucose addition and measured after 24 hrs by TLC analysis
[31] = biological target: T1, Enoyl-[acyl-carrier-protein] reductase [NADH] (Mycobacterium tuberculosis); assay: Inhibition of Mycobacterium tuberculosis H37Rv InhA assessed as reduction of trehalose dimycolate synthesis at 40 uM preincubated for 1 hr followed by [14C]glucose addition and measured after 24 hrs by TLC analysis
[32] = tested on: Mycobacterium tuberculosis; assay: Effect on short chain fatty acid acid synthesis in Mycobacterium tuberculosis H37Rv at 40 uM preincubated for 1 hr followed by [14C]glucose addition and measured after 24 hrs by TLC analysis; type: functional, organism-based

| SMILES | MIC (Mycobacterium kansasii [1]) [µM] | IC50 (HepG2) [mM] | MIC (Mycobacterium kansasii [2]) [µM] | MIC [3] [µM] | Activity [4] | MIC (Mycobacterium kansasii [5]) [µM] | MIC (Mycobacterium kansasii [6]) [µM] | MIC (Mycobacterium kansasii [8]) [µM] | Activity [9] | MIC (Mycobacterium avium [10]) [µM] | MIC (Mycobacterium avium [11]) [µM] | MIC [12] [µM] | selectivity ratio at 336 h [13] | MIC (Mycobacterium kansasii [20]) [µM] | selectivity ratio [22] | selectivity ratio [24] | further results |
| --- | --- | --- | --- | --- | --- | --- | --- | --- | --- | --- | --- | --- | --- | --- | --- | --- | --- |
| CCCCCCCCCCCCNc1nnc(-c2ccncc2)o1 | 125 (≈ 41.3 µg/mL) | > 0.05 | 125 (≈ 41.3 µg/mL) | 8 (≈ 2.64 µg/mL) | Active | 125 (≈ 41.3 µg/mL) | 125 (≈ 41.3 µg/mL) | 125 (≈ 41.3 µg/mL) | Active | 16 (≈ 5.29 µg/mL) | 8 (≈ 2.64 µg/mL) | 4 (≈ 1.32 µg/mL) | > 6.25 | 125 (≈ 41.3 µg/mL) | – | – | inhibition [7]: inactive; inhibition [14]: inactive; inhibition [15]: inactive; inhibition [16]: inactive; inhibition [17]: inactive; inhibition [18]: inactive; inhibition [19]: inactive |
| NNC(=O)c1ccncc1 [ISONIAZID] | > 250 | > 5 | > 250 | 1 (≈ 0.137 µg/mL) | – | 8 (≈ 1.1 µg/mL) | 8 (≈ 1.1 µg/mL) | > 250 | – | > 250 | > 250 | 0.5 (≈ 0.0686 µg/mL) | > 5000 | 8 (≈ 1.1 µg/mL) | > 625 | > 625 | inhibition [21]: Active; inhibition [23]: Active |
| CNC(=O)NNC(=O)c1ccncc1 | 1000 (≈ 194 µg/mL) | > 5 | > 1000 | 1 (≈ 0.194 µg/mL) | inactive | 1000 (≈ 194 µg/mL) | 500 (≈ 97.1 µg/mL) | > 1000 | inactive | > 1000 | > 1000 | 0.5 (≈ 0.0971 µg/mL) | > 5000 | 500 (≈ 97.1 µg/mL) | – | – | inhibition [25]: Active; inhibition [26]: Active; inhibition [27]: Active; inhibition [28]: Active; inhibition [29]: Active; inhibition [30]: Active; inhibition [31]: Active; Activity [32]: inactive |
| CCCCCNC(=O)NNC(=O)c1ccncc1 | 62.5 (≈ 15.6 µg/mL) | > 4 | 125 (≈ 31.3 µg/mL) | 8 (≈ 2 µg/mL) | – | 125 (≈ 31.3 µg/mL) | 125 (≈ 31.3 µg/mL) | 125 (≈ 31.3 µg/mL) | – | > 1000 | > 1000 | 8 (≈ 2 µg/mL) | > 500 | 125 (≈ 31.3 µg/mL) | > 32 | > 32 | – |
| CCCCNC(=O)NNC(=O)c1ccncc1 | 500 (≈ 118 µg/mL) | > 3 | 1000 (≈ 236 µg/mL) | 8 (≈ 1.89 µg/mL) | – | 500 (≈ 118 µg/mL) | 250 (≈ 59.1 µg/mL) | 1000 (≈ 236 µg/mL) | – | > 1000 | > 1000 | 8 (≈ 1.89 µg/mL) | > 375 | 250 (≈ 59.1 µg/mL) | – | – | – |
